Measurements: paper PMC3786204 (Journal of immunology (Baltimore, Md. : 1950), 2013)

Tests used:
Assay type in all cases: cell-based, human
[1] = system: HIV-1 p24 Gag151–159 specific CTL; test: Surface CD8 expression on peptide reactive CTL; details: TLN9-specific CTL, gated on IFN-γ producing cells; CTL lines from 5 donors
How it was run: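 CTL lines were primed in vitro from 5 HIV-1-naïve donors and maintained with IL-2 (200 IU/ml) and IL-7 (10 ng/ml). They were restimulated with peptide variants and assessed by intracellular cytokine staining with anti-CD28/CD49d and Golgistop/Golgiplug. CD8 MFI was read on IFN-γ-producing cells by multiparameter flow cytometry. Statistics used one-way ANOVA with Tukey post hoc test.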

autologous iDC [2] = test: 4 h 51Cr-release cytotoxicity assay; details: 1 μg/ml peptide, TLN9-specific CTL
How it was run: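 Targets were autologous iDC, generated by culturing monocytes 5–7 days in IMDM with 10% FBS, GM-CSF and IL-4 (both 1000 IU/ml), then peptide-pulsed. Effectors were CTL primed in vitro from CD8+ T cells of HIV-1-seronegative HLA-A*0201 donors, using peptide-pulsed αDC1. Lysis was read by standard 4 h 51Cr release.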

autologous iDC [3] = test: Flow cytometry viability and recovery of iDC in CTL:DC co-cultures; details: CTL and iDC co-culture, 6h, 3:1 CTL:DC
How it was run: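 CTL were added to day-5 autologous iDC for 6h at 3:1 (CTL:DC). Cultures had no peptide, irrelevant control, priming or variant peptide; titration used decreasing cognate peptide down to .001 μg/ml. Cell loss came from recovered cell-type ratios gated by light scatter and CD3 (T cells) or CD86 (DC). Viability of DC-gated events used LIVE/DEAD Aqua. Three experiments, ± standard error.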

iDC = test: Microscopy of iDC:CTL co-cultures; details: 24 h co-culture, light microscopy
How it was run: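 CTL (2×10^5 cells/well) were added to day-5 autologous iDC cultures with 1 μg/ml irrelevant, priming or variant 9mer peptide. Co-cultures were examined by light microscopy after 24h. For SEM, cells grew on glass coverslips removed at 24h, fixed in 2.5% glutaraldehyde in PBS and post-fixed in 1% aqueous osmium tetroxide.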

[4] = system: autologous pre-activated CD4+ T cells; test: CTL cytotoxicity against peptide-pulsed CD4+ T cell targets; details: targets pulsed with 1 μg/mL peptide, 18h co-culture
How it was run: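 Targets: PBMC activated 5 days with PHA (1μg/ml) and rIL-2 (100 IU/ml), then CD4+ cells negatively selected, pulsed 1 h with 1μg/mL peptide and washed. Co-cultured with CTL 18h at 37°C at CTL:target 3:1, 1:1, 0.3:1 and 0:1. Stained for CD4/CD8, fixed/permeabilized, 7-AAD 20 min at 37°C. Linear 7-AAD on singlet CD4+ events scored G1, S/G2 and sub-G1 fractions. 4 experiments.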

DENV3 specific CTL = test: Surface CD8 expression on DENV3 epitope specific CTL; details: CTL primed against DENV3 NS3 399–407 KLNDWDFVV
How it was run: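 CD8+ T cells were negatively selected from HIV-1-seronegative HLA-A*0201 donors and plated at 7.5×10^5/well. They were primed with DENV3 epitope-pulsed αDC1 (7.5×10^4/well) plus γ-irradiated J558-CD40L cells (5×10^4/well). rhIL-2 (50 IU/ml), rhIL-7 (10 ng/ml) and rhIL-15 (1 ng/ml) were added at day 4. CTL were tested against serotype-variant peptides, with CD8 read by flow cytometry.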

DC [5] = test: DC maturation, surface CD86 by flow cytometry; details: 48h; for Effect on CTL-induced DC maturation (CD86 enhancement): PLN9 expressing DC + CTL, sTNF-R1 0.1 μg/ml, sIFNγ-R1 1 μg/ml
How it was run: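 Day 5 autologous immature DC were co-cultured for 48h with TLN9-specific CTL (2×10^5 cells/well) plus variant peptide PLN9 (1 μg/ml), with or without blockers sTNF-RI (0.1 μg/ml) or IFNγ-R1 (1 μg/ml). Controls were TNF-α (50 ng/ml)-matured DC and peptide-exposed DC without CTL. DC surface CD86 was measured by flow cytometry.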

DC [6] = test: DC IL-12p70 producing capacity after CD40L stimulation; details: exogenous TNF-α 50 ng/ml, 48h, then CD40L stimulation
[7] = system: Gag77–85 reactive CTL from HIV-1 positive donor; test: Surface CD8 expression on memory CTL expanded from HIV-1 positive donor PBMC; details: CTL expanded from PBMC 6 months post seroconversion

In the case of TLNAWVKVV [TLN9], the “Surface expression of CD8 on peptide reactive CTL” value [1] is reported as “decreased”, the “CTL lytic activity against peptide-labeled iDC” value (autologous iDC [2]) is reported as “showed lytic activity” and the “Peptide concentration at which a substantial drop in killing occurs” value (autologous iDC [3]) is reported as “.001 µg/mL”. For the same molecule, the “DC morphology / survival in co-culture with CTL” value (iDC) was “failed to survive”.

For PLNAWVKVV [PLN9], the “Surface expression of CD8 on peptide reactive CTL” value [1] was “maintained”, the “Killing of peptide-labeled CD4+ T cell targets by TLN9-specific CTL” value [4] was “not effectively killed” and the “CTL lytic activity against peptide-labeled iDC” value (autologous iDC [2]) was “dramatically reduced”. For the same molecule, the “DC morphology / survival in co-culture with CTL” value (iDC) was “pronounced webbed network of long cellular extensions”.

KLNDWDFVV [reference compound] was tested, and the “CD8 expression on reactive CTL” value (DENV3 specific CTL) was “down-regulation of CD8”.

For RTNDWDFVV, the “CD8 expression on reactive CTL” value (DENV3 specific CTL) was “CD8 expression was maintained”.

For TNF-α, the “CD86 expression of DC matured with the factor” value (DC [5]; exogenous TNF-α 50 ng/ml) was “high levels of CD86” and the “IL-12p70 producing ability of DC matured with the factor” value (DC [6]) was “curtailed”.

With SLFNTVATL the “CD8 expression on reactive CTL” value [7] was “down-regulation occurred”.

In the case of KLTDWDFVV, the “CD8 expression on reactive CTL” value (DENV3 specific CTL) is reported as “CD8 expression was maintained”.

B1: sTNF-rec1: Human soluble TNF receptor I, TNF-α blocker (protein, UniProt P19438 30-211, looked up)
extracellular domain: LVPHLGDREKRDSVCPQGKYIHPQNNSICCTKCHKGTYLYNDCPGPGQDTDCRECESGSFTASENHLRHCLSCSKCRKEMGQVEISSCTVDRDTVCGCRKNQYRHYWSENLFQCFNCSLCLNGTVHLSCQEKQNTVCTCHAGFFLRENECVSCSNCKKSLECTKLCLPQIENVKGTEDSGTT
modifications: extracellular domain
With B1 the “Effect on CTL-induced DC maturation (CD86 enhancement)” value (DC [5]) was “partially reduced”.

B2: sIFNγ-rec1: soluble IFN-γ receptor 1, IFN-γ blocker (protein, UniProt P15260 18-245, looked up)
extracellular domain: EMGTADLGPSSVPTPTNVTIESYNMNPIVYWEYQIMPQVPVFTVEVKNYGVKNSEWIDACINISHHYCNISDHVGDPSNSLWVRVKARVGQKESAYAKSEEFAVCRDGKIGPPKLDIRKEEKQIMIDIFHPSVFVNGDEQEVDYDPETTCYIRVYNVYVRMNGSEIQYKILTQKEDDCDEIQCQLAIPVSSLNSQYCVSAEGVLHVWGVTTEKSKEVCITIFNSSIKG
modifications: extracellular domain
For B2, the “Effect on CTL-induced DC maturation (CD86 enhancement)” value (DC [5]) was “did not inhibit”.
